Screening results: PubChem BioAssay, several laboratories
Neddylation inh: inhibitors of human cullin neddylation | TR-FRET cullin neddylation, biochemical | P61081+Q13564 | AID 651699 | calls only at 25 µM | hit rate 0.58% among 360,000; in the data active = inhibition above about 36%
Target sequence (P61081 whole entry, looked up): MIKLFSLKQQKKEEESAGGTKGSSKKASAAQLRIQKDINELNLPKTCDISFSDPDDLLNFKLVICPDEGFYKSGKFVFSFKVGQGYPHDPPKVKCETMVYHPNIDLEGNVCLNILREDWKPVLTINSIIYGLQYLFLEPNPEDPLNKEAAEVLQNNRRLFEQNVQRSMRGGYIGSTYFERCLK
Target sequence (Q13564 whole entry, looked up): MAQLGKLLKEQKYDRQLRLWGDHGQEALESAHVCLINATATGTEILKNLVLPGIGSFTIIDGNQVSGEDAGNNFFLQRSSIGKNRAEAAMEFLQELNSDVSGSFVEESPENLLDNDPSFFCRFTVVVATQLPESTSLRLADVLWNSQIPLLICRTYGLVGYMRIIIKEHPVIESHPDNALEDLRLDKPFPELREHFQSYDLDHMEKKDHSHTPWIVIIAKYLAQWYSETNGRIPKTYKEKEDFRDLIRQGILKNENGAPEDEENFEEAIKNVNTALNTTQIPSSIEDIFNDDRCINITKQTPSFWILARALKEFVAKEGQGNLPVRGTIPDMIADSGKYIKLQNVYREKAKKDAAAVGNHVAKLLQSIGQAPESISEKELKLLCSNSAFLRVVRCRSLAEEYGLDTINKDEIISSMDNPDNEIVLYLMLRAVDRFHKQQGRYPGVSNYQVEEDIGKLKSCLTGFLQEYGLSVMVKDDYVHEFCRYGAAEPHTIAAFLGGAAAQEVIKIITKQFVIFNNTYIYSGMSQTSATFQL
proCasp7 act: counter-screen for procaspase-3 activators: activators of human procaspase-7; P55210; recombinant procaspase-7, Ac-DEVD-pNA absorbance 405 nm; D23A/D198A/D206A triple mutant, cannot self-cleave; scale: DMSO 0, 5 µM enzyme 100; activation, % at 8.5 µM; hit rate 0.093% among 330,000; AID 463210;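 active = percent activation above the screen-wide mean plus 3 SD, cut at about 25% in these data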
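buffer or medium = Zinc-free HEPES/NaCl buffer, pH 7.4 | material = Procaspase-7 triple mutant (PC-7 D3A) | input = 2 µM procaspase-7 mutant as dispensed | signal = Epi-absorbance of released pNA at 405 nm, two timepoints | timing = 1 h preincubation, 2 h reaction | replicates = singlicate compound testing | evaluation = % activation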
procasp3 activ: activators of human procaspase-3; P42574; hit rate 0.11% among 330,000; activation, % at 8.5 µM; recombinant procaspase-3 D3A, Ac-DEVD-pNA absorbance 405 nm; AID 463141;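 active = activation above the mean of all tested compounds plus 3 SD, cut at about 21% in these data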
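Assay system: Procaspase-3 D3A mutant, all three cleavage aspartates alanine. Buffer or medium: Zinc-free HEPES saline buffer with Triton X-100. Times: 1 h compound preincubation, 2 h substrate hydrolysis at 25 °C. Measured by: 405 nm absorbance of p-nitroaniline, reads at 0 and 120 min. Read-out basis: percent activation relative to control range. Replicates: singlicate.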
VIM-2 inh: inhibitors of Pseudomonas aeruginosa VIM-2 metallo-beta-lactamase; hit rate 0.89% among 290,000; purified VIM-2, nitrocefin hydrolysis, epi-absorbance fluorescence; inhibition, % at 5.6 µM;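 active = inhibition above the mean of all tested compounds plus 3 SD, cutoff set per screening run, cut at about 7.5% in these data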;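 also: red hydrolysis product quenches plate fluorescence so inhibitors raise well fluorescence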
PolyA inhibitor: inhibitors of polyadenylation in S. cerevisiae; activity score, % at 12 µM; S. cerevisiae SKY197-pL101 polyadenylation reporter, beta-gal luminescence; efflux-impaired pdr1/pdr3 knockout yeast; score 100 = 6 SD above DMSO; AID 1875; hit rate 0.02% among 300,000;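 active = lowest replicate activity score at least 50, where 100 means six control SD above control mean; inconclusive = lowest score under 50 but half or more replicates reach 50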;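 also: yeast exposed to compound for 9 h at 30 °C; higher score means more reporter readthrough which indicates perturbed polyadenylation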
IMP-1 inhibitor: blocks Pseudomonas aeruginosa IMP-1 metallo-beta-lactamase; inhibition, % at 5.6 µM; purified IMP-1, nitrocefin hydrolysis, epi-absorbance fluorescence; hit rate 0.45% among 290,000; AID 1556;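 active = inhibition above the mean plus 3 SD of all compounds in the same screening run, cut at about 4.5% in these data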
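Assay system: purified recombinant IMP-1 beta-lactamase. Input: IMP-1 0.2 nM before substrate addition. Buffer or medium: Zinc- and detergent-supplemented HEPES buffer, pH 7.1. Schedule: 25 °C, 15 min preincubation, 25 min reaction. Signal: Epi-absorbance fluorescence, 480 nm excitation, 530 nm emission. Evaluation: percent inhibition from optical density relative to buffer-blank wells.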
Numbers stand for hits; n = inactive; u = inconclusive; x = no result shown; + = active, no number. The list is not random: actives were taken first. Their share in the collection is about 1.7%.

SMILES	Neddylation inh	proCasp7 act	procasp3 activ	VIM-2 inh	PolyA inhibitor	IMP-1 inhibitor
COc1cccc(-c2nn(C)c3sc(C(=O)NCc4ccc(C)o4)cc23)c1	n	n	n	n	n	4.7
CC1CCCN(C(=O)c2cc3c(=O)n4ccccc4nc3s2)C1 (stereo unspecified)	x	n	n	n	n	n
Cc1ccc(N=c2c([N+](=O)[O-])nn(-c3ccc(Cl)cc3)n2O)cc1C	n	n	n	n	n	12
CC1CN(c2ccc([N+](=O)[O-])c(NCCOc3ccccc3)c2)CC(C)N1 (stereo unspecified)	n	n	n	n	n	n
COCC(=O)OCC(=O)N1N=C(c2ccc(Cl)cc2)CC1c1ccco1 (stereo unspecified)	n	n	n	9.9	n	n
CCOC(=O)c1c(C)oc2c1cc(NS(=O)(=O)c1ccc(C(=O)O)cc1)c1ccccc12	n	n	n	n	n	9.7
CN(C)c1ccc(CNCC2CCCO2)cc1 (stereo unspecified)	n	n	n	n	n	n
O=C(Cc1cccs1)N=Nc1c(O)[nH]c2ccccc12	n	n	n	n	n	n
CC(C)c1nc(SCC(=O)Nc2nccs2)c2ccccc2n1	n	n	n	n	n	n
O=C1NC(=O)/C(=C/c2cccc3ccccc23)S1	n	n	n	n	n	n
O=C(Cc1ccccc1)Nc1nc(=O)c2ccccc2s1	n	n	n	11	n	n
CN1CCN(CCCNC(=O)c2ccc(CSCc3cccc(Cl)c3)o2)CC1	x	n	n	n	n	6.8
Cn1c(-c2ccc3c(c2)OCO3)c(C(=O)O)c(=O)c2ccccc21	n	n	n	11	n	n
C#CCOCCOCCOCCNc1nc(N2CCN(C(=O)[C@H]([C@@H](C)CC)n3cc([C@@H](N)CO)nn3)CC2)nc(N2CCN(C(=O)[C@H](Cc3cc4ccccc4[nH]3)n3cc([C@@H](N)C(C)CC)nn3)CC2)n1 (stereo partly specified)	x	n	n	n	n	7.0
COc1cc(N)n(S(=O)(=O)c2ccc(C)cc2)n1	n	n	n	n	n	n
COc1ccc(C2C3=C(N=C4SCC(=O)N42)c2ccccc2CC3)cc1 (stereo unspecified)	n	n	n	n	n	n
Cc1ccc(C(C(=O)NC2CCCCC2)N(Cc2ccccc2)C(=O)Cc2c[nH]c3ccccc23)o1 (stereo unspecified)	n	n	n	n	n	n
CCOC(=O)c1c(C)cc(C)n2c1nc1ccccc12	x	n	n	11	u	n
COc1cc2c(cc1NC(=S)Nc1cccc(C)c1)oc1ccccc12	n	n	n	n	n	n
Cc1ncc(CO)c(/C=N/NC(=O)c2cc3c(s2)CCCC3)c1O	x	25.7	31.3	n	n	n
COc1ccc2nc(Nc3nc(CSc4nnnn4-c4ccccc4)cc(=O)[nH]3)nc(C)c2c1	n	n	n	n	n	4.9
CSCc1cccc(C(=O)OC(C)C(=O)Nc2c(C)n(C)n(-c3ccccc3)c2=O)c1 (stereo unspecified)	n	n	n	x	x	x
O=C1c2ccccc2C(=O)N1c1ccc(Br)c2cccnc12	n	n	n	n	n	n
CC(=O)Nc1ccc(NC(=O)C2CCCN2C(=O)NC2CCCCC2)cc1 (stereo unspecified)	n	n	n	n	n	n
COC(=O)c1cc(OC)c(OC)cc1N=CC1=C(O)CC(C)(C)CC1=O	n	n	n	n	n	5.1
SMILES	Neddylation inh	proCasp7 act	procasp3 activ	VIM-2 inh	PolyA inhibitor	IMP-1 inhibitor
Cc1ccc(Oc2nc3ccccn3c(=O)c2/C=C(\C#N)C(=O)NC2CCS(=O)(=O)C2)c(C)c1 (stereo unspecified)	x	n	n	n	n	n
CC1(C(=O)NCc2cccc(Cl)c2)Cc2c(-c3ccc4c(c3)OCO4)ccnc2O1 (stereo unspecified)	n	x	x	x	x	x
C=CCSc1nc2sc3c(c2c(=O)n1CC)CCC3	n	n	n	n	n	n
CCN=C1S/C(=C\c2ccc(O)c(OCC)c2)C(=O)N1CC	n	n	n	n	n	n
CCC(CC)NC(=O)c1oc2ccccc2c1COc1ccccc1	n	n	n	n	n	n
CN(C)Cc1c(O)ccc2c3c(c(=O)oc12)CCCCC3	n	n	n	n	n	n
COc1ccc(C2C3=C(N=C4SCC(=O)N42)c2ccccc2CC3)cc1OC (stereo unspecified)	n	n	n	n	n	5.9
Cc1nc2c3cc(Cl)ccc3n(CCN3CCCCC3)c2s1	n	n	n	n	n	5.1
Nc1cc(S(=O)(=O)O)cc2ccc(S(=O)(=O)O)cc12	+	x	x	x	x	x
CN(CC(=O)Nc1cccc(S(=O)(=O)N(C)C)c1)Cc1ccccc1	n	n	n	n	n	n
CCCCCCc1cc2cc(S(=O)(=O)c3ccc(Cl)cc3)c(=O)oc2cc1O	x	n	n	n	n	n
CC(C)(C)c1cc(NCCCn2ccnc2)n2ncc(-c3ccccc3)c2n1	x	n	n	n	n	n
COc1ccc(CCNc2c(C)c(C)nc3ncnn23)cc1	n	n	n	8.8	n	n
COc1ccc(CCN2C(=O)CC(Cc3ccccc3)C2=O)cc1OC (stereo unspecified)	n	n	n	n	n	n
O=c1[nH]c2ccccc2c(=O)n1Cc1ccco1	n	n	n	n	n	n
c1ccc(-c2nc(NCCCN3CCOCC3)c3ccccc3n2)cc1	n	n	n	10	n	n
C[C@@H](NC(=O)[C@@H]1CCCN1C(=O)[C@@H]1CCCN1C(=O)OC(C)(C)C)c1ccccc1	n	x	x	x	x	x
O=C(CN1CCC(n2cnc3cc(F)ccc32)CC1)Nc1ccccc1Br	n	n	n	9.8	n	n
Cc1cc(C)c(NC(=O)CSc2nnc(CNC(=O)c3ccccc3F)o2)c(C)c1	n	n	n	n	n	n
Cc1cccc(-n2cnc(C(=O)N3CCN(C)CC3)c2)n1	n	n	n	n	n	n
c1ccc(-c2nn3c(-c4ccco4)nnc3s2)nc1	n	n	n	9.7	n	n
CC(=O)CC(c1ccccc1)c1c(O)c2ccccc2oc1=O (stereo unspecified)	n	n	n	n	n	n
COc1cccc(C(=O)Nc2sc3c(c2C(=O)O)CCCC3)c1	n	x	x	n	n	n
COc1cc(C2c3sc(=O)[nH]c3SC3C4CCC(C4)C23)ccc1O (stereo unspecified)	n	n	n	8.8	n	n
Fc1ccccc1CSc1nncn1NCc1cccs1	n	n	n	n	n	4.8
SMILES	Neddylation inh	proCasp7 act	procasp3 activ	VIM-2 inh	PolyA inhibitor	IMP-1 inhibitor
O=C(NCCCn1ccnc1)C(=O)NCC1OCCN1S(=O)(=O)c1ccc(F)cc1 (stereo unspecified)	n	n	n	n	n	10
Cc1cc(NCCN2CCCCC2)n2c(nc3ccccc32)c1C#N	x	x	x	8.7	n	n
Cc1ccc2nc(N=C(N)N)nc(C)c2c1	n	n	n	11	n	n
CS(=O)(=O)N1CCC(C(=O)Nc2ccc(C(F)(F)F)cc2)CC1	n	n	n	n	n	n
O=c1oc2c(CN3CCOCC3)c(O)c(Cl)cc2c2c1CCCC2	n	n	n	n	n	5.3
O=C(O)CCSc1nnnn1-c1ccccc1	n	n	n	n	n	n
